For assay [1], the target named is T1, Endothelin receptor type B (Homo sapiens, UniProt P24530).
T1 sequence (P24530 whole entry): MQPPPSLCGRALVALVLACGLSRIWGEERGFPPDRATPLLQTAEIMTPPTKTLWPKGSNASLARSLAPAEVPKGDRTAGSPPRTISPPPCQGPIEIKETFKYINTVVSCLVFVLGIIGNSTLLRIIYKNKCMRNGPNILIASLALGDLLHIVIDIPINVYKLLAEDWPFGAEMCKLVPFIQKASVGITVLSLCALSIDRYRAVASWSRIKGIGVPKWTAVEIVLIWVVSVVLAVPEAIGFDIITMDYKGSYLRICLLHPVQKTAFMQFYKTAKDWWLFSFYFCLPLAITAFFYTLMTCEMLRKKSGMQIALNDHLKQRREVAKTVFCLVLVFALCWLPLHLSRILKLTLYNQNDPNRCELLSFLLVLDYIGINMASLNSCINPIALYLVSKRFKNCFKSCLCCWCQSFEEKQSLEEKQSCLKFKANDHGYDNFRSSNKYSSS
Nature of the assay: Inhibition of [125I]ET-3 (ETB assay) binding to human cloned Endothelin B receptor in CHO cells. The format is cell-based. A digest of the protocol:
(§1)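 CHO cells stably expressing human ETA or ETB receptor; 10–50 µg membrane protein incubated 30 min at 25 °C in 50 mM Tris-HCl pH 7.4, 5 mM MnCl2, 40 µg/mL bacitracin, 0.2% BSA, with 25 pM [125I]ET-1 (ETA) or 25 pM [125I]ET-3 (ETB). Nonspecific binding with 0.1 µM ET-1; filtration, scintillation counting. Triplicate, repeated at least once; Ki by Cheng–Prusoff or nonlinear regression, ±SE.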

For assay [2], the target named is T2, Endothelin receptor, ET-A/ET-B (Homo sapiens) (UniProt P24530+P25101). Nature of the assay: Selectivity for Endothelin A receptor compared to Endothelin B receptor. It is filed as protein assay.
Assay [3] concerns the target T3, Endothelin-1 receptor (Homo sapiens, UniProt P25101).
T3 sequence (P25101 whole entry): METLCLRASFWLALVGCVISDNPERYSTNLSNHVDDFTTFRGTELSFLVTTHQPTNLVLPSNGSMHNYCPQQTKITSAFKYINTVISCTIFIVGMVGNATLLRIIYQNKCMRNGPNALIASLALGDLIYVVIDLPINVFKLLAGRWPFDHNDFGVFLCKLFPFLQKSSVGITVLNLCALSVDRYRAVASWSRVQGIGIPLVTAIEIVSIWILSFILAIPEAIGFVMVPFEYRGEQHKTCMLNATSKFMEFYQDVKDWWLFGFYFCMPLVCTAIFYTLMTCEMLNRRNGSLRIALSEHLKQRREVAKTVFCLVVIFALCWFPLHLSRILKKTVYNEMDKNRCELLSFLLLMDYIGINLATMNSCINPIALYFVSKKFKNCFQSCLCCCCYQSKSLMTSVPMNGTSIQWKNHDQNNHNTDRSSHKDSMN
Nature of the assay: Inhibition of [125I]-ET-1 (ETA assay) binding to human cloned Endothelin A receptor in CHO cells. It is filed as cell-based. A digest of the protocol:
as §1

For assay [4], the system named is Rattus norvegicus. Nature of the assay: Inhibition of big ET-induced blood pressure increase in drug treated rats with LU 135252 and 10 mg/Kg of compound given perorally was reported as (AUD 30 min) in mmHg(min). It is filed as functional. A digest of the protocol: (§2)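 Male Sprague–Dawley rats dosed 10 mg/kg p.o.; urethane anesthesia (1.6 g/kg i.p.), tracheotomy 90 min later, carotid artery cannulated for blood pressure, jugular vein for agonist. Big ET-1 20 µg/kg i.v. at 120 min post-dose; pressure recorded over 30 min as area under the data (AUD30min), compared with control; mean ± SEM.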

For assay [5], the target named is T2, Endothelin receptor, ET-A/ET-B (Homo sapiens). Nature of the assay: Compound was tested for inhibition of big ET-induced bronchospasm in drug treated guinea pigs with LU 135252 and balanced ETA/B receptor antagonists at 10 mg/kg oral dose was reported as (AUD 30 min) in mL(min). Conditions: Cavia porcellus.
Assay [6] shares this target. Nature of the assay: Compound was tested for %inhibition of big ET-induced bronchospasm in guinea pigs with LU 135252 and balanced ETA/B receptor antagonists at 10 mg/kg oral dose was reported as (AUD 30 min) in mL(min). Conditions: Cavia porcellus.
For assay [7], the system named is Rattus norvegicus. Nature of the assay: Percent reduction of big ET-induced blood pressure increase in drug treated rats with LU 135252 and 10 mg/Kg of compound given perorally was reported as (AUD 30 min) in mmHg(min). It is filed as functional. A digest of the protocol:
as §2

Assay [8] has as its target T4, Endothelin receptor (Rattus norvegicus) (UniProt P26684+P21451). Particulars: Blood, 10 mg/kg.
In assay [9] the target is T4, Endothelin receptor (Rattus norvegicus). Particulars: Blood, 10 mg/kg. This is another data set of the same source.
Assay [10] concerns Rattus norvegicus. Nature of the assay: Inhibition of big ET-induced blood pressure increase in drug treated rats with 10 mg/Kg of compound given perorally was reported as (AUD 30 min) in mmHg(min). It is filed as functional. The method in brief: as §2
Assay [11] concerns the target T2, Endothelin receptor, ET-A/ET-B (Homo sapiens). Conditions: Rattus norvegicus; 10 mg/kg.
The target is the same in assay [12]. Conditions: Rattus norvegicus; 30 mg/kg.

The structures appear in SMILES notation.

T4 sequence (P21451 whole entry, looked up): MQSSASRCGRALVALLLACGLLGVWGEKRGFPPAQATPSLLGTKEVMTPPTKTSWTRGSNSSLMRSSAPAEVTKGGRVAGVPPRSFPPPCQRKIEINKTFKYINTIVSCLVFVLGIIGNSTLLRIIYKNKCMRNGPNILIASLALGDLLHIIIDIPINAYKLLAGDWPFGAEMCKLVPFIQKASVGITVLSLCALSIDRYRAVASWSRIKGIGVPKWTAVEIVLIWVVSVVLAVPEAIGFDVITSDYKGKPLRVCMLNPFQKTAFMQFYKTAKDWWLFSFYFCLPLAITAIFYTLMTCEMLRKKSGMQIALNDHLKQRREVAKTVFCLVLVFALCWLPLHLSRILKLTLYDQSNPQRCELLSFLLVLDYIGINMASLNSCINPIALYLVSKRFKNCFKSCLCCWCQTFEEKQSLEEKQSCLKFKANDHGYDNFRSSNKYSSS
T4 sequence (P26684 whole entry, looked up): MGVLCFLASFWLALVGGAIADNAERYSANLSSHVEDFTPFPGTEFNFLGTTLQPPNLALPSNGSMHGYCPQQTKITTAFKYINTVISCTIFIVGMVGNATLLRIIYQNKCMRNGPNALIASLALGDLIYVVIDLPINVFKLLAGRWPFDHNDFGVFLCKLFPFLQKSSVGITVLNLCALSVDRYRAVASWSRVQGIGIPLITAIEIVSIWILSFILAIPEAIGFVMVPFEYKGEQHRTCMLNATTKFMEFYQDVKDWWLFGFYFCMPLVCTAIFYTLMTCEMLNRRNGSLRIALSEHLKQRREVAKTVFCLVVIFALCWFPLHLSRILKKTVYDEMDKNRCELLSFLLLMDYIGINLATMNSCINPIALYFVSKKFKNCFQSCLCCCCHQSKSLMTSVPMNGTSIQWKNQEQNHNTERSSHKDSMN

Regarding `COc1ccc(OC(c2ccccc2)(c2ccccc2)C(Oc2nc(C)cc(C)n2)C(=O)O)cc1OC` (stereo not drawn), the Ki (in general, the dissociation constant of the complex between target and ligand, obtained from inhibition or displacement) was determined as 0.06 µM in assay [1] and 0.00048 µM in [3]. Also, the Ratio in assay [2] worked out at 125.
In the same order, the values of `CCc1ccc(C(OCCc2ccc(OC)cc2)(c2ccc(CC)cc2)C(Oc2nc(C)cc(C)n2)C(=O)O)cc1` (stereo not drawn) are 0.195 µM, 0.25 µM and 0.8.
Regarding `COc1ccc(CCOC(c2ccccc2)(c2ccccc2)[C@H](Oc2nc(C)cc(C)n2)C(=O)O)cc1OC` [FELOPRENTAN], the BP increase came out at 583 mmHg in assay [4] and 61% in assay [7]. The inhibition constant Ki in [1] came to 0.00475 µM; in assay [3] it was 0.00215 µM. Besides, the Reduction in respiratory volume in assay [5] was 46 mL; in assay [6], 79%. The Ratio in assay [2] was determined as 2.2.
`Cc1ccc(/C=C/COC(c2ccccc2)(c2ccccc2)C(Oc2nc(C)cc(C)n2)C(=O)O)cc1` (stereo not drawn): the Ki in assay [1] was 0.32 µM; in assay [3], 0.032 µM.
Turning to `Cc1ccc(CCOC(c2ccccc2)(c2ccccc2)C(Oc2nc(C)cc(C)n2)C(=O)O)cc1` (stereo not drawn), the values for the Ki in assay [1] and in assay [3] were 0.055 µM and 0.0325 µM, respectively.
As for `COc1ccc(CCOC(c2ccccc2)(c2ccccc2)C(Oc2nc(C)cc(C)n2)C(=O)O)cc1` (stereo not drawn), the values for the BP increase in assay [4] and in [7] were 976 mmHg and 33%, respectively. This molecule showed an inhibitory constant (Ki) in [1] of 0.0242 µM. In addition, the Ratio in assay [2] is 4.
As to `COc1cc(C)nc(OC(C(=O)O)C(OCCc2ccc(OC)c(OC)c2)(c2ccc(Cl)cc2)c2ccc(Cl)cc2)n1` (stereo not drawn), the Ratio in assay [2] was 0.6.
As to `COc1ccc(CCOC(c2ccccc2)(c2ccccc2)C(Oc2nc(C)cc(C)n2)C(=O)O)cc1OC` (stereo not drawn), the BP increase in assay [4] amounted to 641 mmHg; in [7], 58%. The Reduction in respiratory volume in assay [5] amounted to 71 mL; in assay [6] it was 67%. Also, the Ratio in assay [2] was 2.
`Cc1cc(C)nc(OC(C(=O)O)C(OCCc2ccc(Cl)cc2)(c2ccccc2)c2ccccc2)n1` (stereo not drawn) returned a Ki in assay [1] of 0.0941 µM. In assay [2], the Ratio amounted to 4.7.
Consider `COc1cc(/C=C/COC(c2ccccc2)(c2ccccc2)C(Oc2nc(C)cc(C)n2)C(=O)O)cc(OC)c1OC` (stereo not drawn), for which the values for the Ki in assay [1] and in assay [3] were 0.02 µM and 0.048 µM, respectively. Further, the Ratio in [2] is 0.4.
The like results for `Cc1cc(C)nc(OC(C(=O)O)C(OCCc2ccccc2)(c2ccccc2)c2ccccc2)n1` (stereo not drawn) were, in that order, 0.23 µM, 0.025 µM and 9.2.
In the same order, the values of `CCc1ccc(C(OCCc2ccc(OC)c(OC)c2)(c2ccc(CC)cc2)C(Oc2nc(C)cc(OC)n2)C(=O)O)cc1` (stereo not drawn) are 0.04 µM, 0.0393 µM and 1.
The like results for `COc1ccc(CCOC(c2ccc(Cl)cc2)(c2ccc(Cl)cc2)C(Oc2nc3c(c(OC)n2)CCC3)C(=O)O)cc1OC` (stereo not drawn) were, in that order, 0.215 µM, 0.29 µM and 0.7.
As for `CCc1ccc(C(OCCc2ccc(OC)cc2)(c2ccc(CC)cc2)C(Oc2nc(C)cc(OC)n2)C(=O)O)cc1` (stereo not drawn), the Ki was determined as 0.16 µM in assay [1] and 0.155 µM in assay [3]. The Ratio in [2] worked out at 1.
Turning to `COc1ccc(CCOC(c2ccccc2)(c2ccccc2)C(Oc2nc(C)cc(OC)n2)C(=O)O)cc1` (stereo not drawn), the Ratio in [2] is 11.8. Further, the affinity in assay [3], expressed as Ki, was 0.00195 µM.
For `COc1ccccc1Oc1c(NS(=O)(=O)c2ccc(C(C)(C)C)cc2)nc(-c2ncccn2)nc1OCCO`, the BP increase was 1400 AUD30min in assay [8] and 7% in assay [9].
Take `COc1ccc(CCOC(c2ccc(C)cc2)(c2ccc(C)cc2)C(Oc2nc(OC)c3c(n2)OCC3)C(=O)O)cc1` (stereo not drawn): the inhibition constant (Ki) in [1] was 0.0712 µM; in assay [3], 0.105 µM. Moreover, in assay [2], the Ratio turned out to be 0.7.
Regarding `Cc1ccc(CCCOC(c2ccccc2)(c2ccccc2)C(Oc2nc(C)cc(C)n2)C(=O)O)cc1` (stereo not drawn), the inhibition constant (Ki) in [1] was 0.17 µM; in assay [3], 0.023 µM.
For `COc1cc(CCOC(c2ccccc2)(c2ccccc2)C(Oc2nc(C)cc(C)n2)C(=O)O)cc(OC)c1OC` (stereo not drawn), the BP increase in assay [4] was found to be 1123 mmHg; in assay [7], 25%. The figures for the inhibition constant Ki in assay [1] and in assay [3] were 0.00321 µM and 0.00138 µM, respectively. The Ratio in [2] is 2.3.
Turning to `COc1cc(OC)nc(O[C@H](C(=O)O)C(OC)(c2ccccc2)c2ccccc2)n1` [DARUSENTAN], the BP increase in assay [10] is listed as 636 mmHg. Further, the Reduction in respiratory volume in [11] is 19 mL; in assay [12], 172 mL.
Take `CCOc1ccc(CCOC(c2ccccc2)(c2ccccc2)C(Oc2nc(C)cc(C)n2)C(=O)O)cc1OC` (stereo not drawn): the BP increase in assay [4] turned out to be 475 mmHg; in assay [7] it was 68%. The Ki in assay [1] worked out at 0.0251 µM; in [3] it was 0.00313 µM. Also, the Ratio in [2] came out at 8.
Take `Cc1cc(C)nc(OC(C(=O)O)C(OCCc2ccc(O)cc2)(c2ccccc2)c2ccccc2)n1` (stereo not drawn): the Ki turned out to be 0.0162 µM in assay [1] and 0.00348 µM in assay [3]. In addition, the Ratio in assay [2] turned out to be 4.7.
The like results for `COc1ccc(COC(c2ccccc2)(c2ccccc2)C(Oc2nc(C)cc(C)n2)C(=O)O)cc1OC` (stereo not drawn) were, in that order, 0.063 µM, 0.002 µM and 31.
Take `COc1cc(CCOC(c2ccccc2)(c2ccccc2)C(Oc2nc(C)cc(C)n2)C(=O)O)ccc1OCC(=O)O` (stereo not drawn): the BP increase in assay [4] was determined as 1294 mmHg; in assay [7], 14%. Also, the Ki is 0.024 µM in assay [1] and 0.00192 µM in assay [3]. Further, in assay [2], the Ratio was determined as 12.
Regarding `COc1cc(C)nc(OC(C(=O)O)C(OCCc2ccc(OC)c(OC)c2)(c2ccccc2)c2ccccc2)n1` (stereo not drawn), the inhibition constant Ki in assay [1] stood at 0.0147 µM; in assay [3], 0.00237 µM. The Ratio in [2] stood at 6.2.
Turning to `Cc1cc(C)nc(OC(C(=O)O)C(OCCc2ccc(C(=O)O)cc2)(c2ccccc2)c2ccccc2)n1` (stereo not drawn), the Ki in [1] is 0.115 µM; in [3], 0.0015 µM. Moreover, in assay [2], the Ratio is 77.

These data come from ChEMBL document CHEMBL1132335, “Discovery and synthesis of (S)-3-[2-(3,4-dimethoxyphenyl)ethoxy]-2- (4,6-dimethylpyrimidin-2-yloxy)-3,3-diphenylpropionic acid (LU 302872), a novel orally active mixed ET(A)/ET(B) receptor antagonist” (J Med Chem, 1999).
